Screening results (PubChem BioAssay)
ALR inh – inhibitors of human ALR sulfhydryl oxidase, primary screen, biochemical, H2O2 detection, HRP-luminol luminescence, single point; purified ALR, DTT oxidation; 290,000 tested, 3.8% active; inhibition, % (concentration not given with the values);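 active = mean replicate inhibition above about 79%, with every replicate also reaching it, limit read from the data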
UCH37 inh – inhibitors of human UCH37 deubiquitinase, primary screen, biochemical, Ub-AMC cleavage, fluorescence; Ubiquitin carboxyl-terminal hydrolase isozyme L5 (Homo sapiens), Q9Y5K5; purified proteasome/UCH37; inhibition, % (no concentration beside the values); 330,000 tested, 0.33% active; AID 588478, 2011;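 active = mean inhibition over replicate wells above about 20%, limit read from the data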;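 note: 0% = compound-free wells with enzyme and 100% = wells lacking proteasome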
Target sequence (Q9Y5K5 whole entry, looked up): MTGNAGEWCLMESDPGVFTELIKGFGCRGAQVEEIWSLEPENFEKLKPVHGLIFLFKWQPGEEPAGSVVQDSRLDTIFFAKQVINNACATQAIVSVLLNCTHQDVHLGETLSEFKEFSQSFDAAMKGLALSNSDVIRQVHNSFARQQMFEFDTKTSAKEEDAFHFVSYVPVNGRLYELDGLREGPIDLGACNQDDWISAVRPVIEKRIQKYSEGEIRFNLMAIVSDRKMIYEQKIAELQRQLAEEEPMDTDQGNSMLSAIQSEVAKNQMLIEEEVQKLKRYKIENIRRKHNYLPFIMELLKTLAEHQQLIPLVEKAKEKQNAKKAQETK
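Material: human UCH37 enzyme supplied as purified proteasome complex / Amount: 0.15 nM proteasome as dispensed / Buffer or medium: pH 7.4 Tris-HCl (50 mM) with ovalbumin, ATP-MgCl2, DTT / Times: preincubation 30 min, reaction 25 min, room temperature / Technique: AMC fluorescence from Ub-AMC cleavage, excitation 355 nm, emission 460 nm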
Calb FLC – C. albicans growth inhibition with fluconazole, primary screen, CaCi-2 strain, Alamar Blue fluorescence; C. albicans CaCi-2 (fluconazole-resistant clinical isolate) + fluconazole, 48 h; growth inhibition, % (concentration not given with the values); 300,000 tested, 0.57% active;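 active = growth inhibition above about 58% in most replicates, limit read from the data, passing the limit was not always enough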;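 note: all wells also contain fluconazole at 8 µg/ml as a sub-toxic cotreatment; 0% = median of DMSO wells and 100% = median of geldanamycin control wells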
ATG4B inhibitor – ATG4B protease inhibitors, primary screen, biochemical, fluorescence, uHTS. inhibition, % at 8.33 µM. Cysteine protease ATG4B (Homo sapiens), Q9Y4P1. 340,000 tested, 0.51% active. ATG4B cleavage of LC3-PLA2, NBD-HPC fluorescence, 1 h; in the data active = inhibition above about 40%
NALP3 yeast inh – NALP3 inflammasome inhibitors in reconstituted yeast, primary screen, luminescence, uHTS | Yeast reconstituted NLRP3/ASC/caspase-1, beta-gal luminescence, 24 h | inhibition, % at 10 µM | 330,000 tested, 0.39% active;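 active = inhibition of 50% or more; inactive = inhibition below 50%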;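 note: plate controls were induced DMSO wells for no effect and uninduced yeast grown without galactose for full effect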
NALP1 inh – NALP1 inflammasome inhibitors in reconstituted yeast, colorimetric, S. cerevisiae, triplicate retest; S. cerevisiae NALP1/ASC/caspase-1 growth, X-gal OD620, 72 h; inhibition, % at 10 µM; 280,000 tested, 0.61% active; in the data active = inhibition mostly above about 24%, no sharp cut-off; inactive = mostly below about 32%
* hit, by the source's call; / = no result shown. In the library only some 4.8% were active in any assay of this set; here they are far more common.

SMILES | ALR inh | UCH37 inh | Calb FLC | ATG4B inhibitor | NALP3 yeast inh | NALP1 inh
COC(=O)c1ccc(OC(=O)CCS(=O)(=O)c2ccc(C)cc2)cc1 | 96.0* | -0.3 | -1.2 | 5.5 | 0.1 | /
Cn1c(SCC(=O)NN=Cc2ccc(O)c(O)c2)nc2ccccc21 | / | 3.6 | / | / | / | /
Cc1ccccc1OCCCC(=O)Nc1ccc2c(c1)OCO2 | 97.8* | 0.9 | -20.6 | -4.7 | 27.2 | /
O=C(CCS(=O)(=O)c1ccc(Cl)cc1)Nc1nc(-c2ccncc2)cs1 | -0.2 | -0.6 | 84.9* | -7.7 | -12.0 | 18.4
COc1ccc(N2C(=O)/C(=C\c3ccco3)N=C2SCC(=O)NC(C)(C)C)cc1Cl | / | 1.2 | -1.0 | 1.0 | 9.0 | 21.4
